17 molecules from ChEMBL document CHEMBL3124784, “Synthesis, in vitro antiplasmodial activity and cytotoxicity of a series of artemisinin-triazine hybrids and hybrid-dimers” (Eur J Med Chem, 2014) can be followed below.

Structures are written as SMILES.

Data set [1] can be described thus: Selectivity index, ratio of IC50 for CHO cells to IC50 for asexual erythrocytic stage of chloroquine-sensitive Plasmodium falciparum NF54. The class given is toxicity, cell-based. The following applies: hamster; read-out: Ratio IC50.
The test system of another data set is CHO. As to the kind of experiment: Cytotoxicity against CHO cells after 48 hrs by MTT assay. The class given is cell-based. As to conditions: Cricetulus griseus. A general note: Tetrazolium assays rely on reduction of a dye to a coloured formazan, in cell work by metabolically active cells.
Data set [2] can be described thus: Resistance index, ratio of IC50 for asexual erythrocytic stage of chloroquine-resistant Plasmodium falciparum Dd2 to IC50 for asexual erythrocytic stage of chloroquine-sensitive Plasmodium falciparum NF54. The class given is functional.
Data set [3] has as its system Plasmodium falciparum. Nature of the data set: Antiplasmodial activity against asexual erythrocytic stage of chloroquine-resistant Plasmodium falciparum Dd2 assessed as parasite growth inhibition after 48 hrs by lactate dehydrogenase assay. The class given is functional, organism-based. The following applies: Dd2, 48 h. An outline of the steps:
(§1)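 pLDH assay (modified Makler method) on cultured parasites, 48 h exposure. Stocks 20 mg/mL in 100% DMSO, stored at −20 °C, diluted in complete medium on the day of analysis; suspensions tested if not fully dissolved. Two-fold serial dilutions over ten concentrations; references started at 1000 ng/mL. Full dose-response for IC50; triplicate on one occasion.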

Data set [4] has as its system Plasmodium falciparum. Nature of the data set: Antiplasmodial activity against asexual erythrocytic stage of chloroquine-sensitive Plasmodium falciparum NF54 assessed as parasite growth inhibition after 48 hrs by lactate dehydrogenase assay. The class given is functional, organism-based. The following applies: NF54, 48 h. The gist of the method: as §1
The subject of data set [5] is Plasmodium falciparum. Nature of the data set: Potency index, ratio of pyrimethamine IC50 to compound IC50 for asexual erythrocytic stage of chloroquine-sensitive Plasmodium falciparum NF54. The class given is functional.
In data set [6] the test system is Plasmodium falciparum. As to the kind of experiment: Potency index, ratio of chloroquine IC50 to compound IC50 for asexual erythrocytic stage of chloroquine-sensitive Plasmodium falciparum NF54. The class given is functional.

As a reminder, the IC50 is the midpoint of a concentration-inhibition curve. Take `C[C@H]1[C@@H](O)O[C@@H]2O[C@@]3(C)CC[C@H]4[C@H](C)CC[C@@H]1[C@@]24OO3` [ARTENIMOL]: in data set [1], the selectivity ratio turned out to be 162000. The IC50 worked out at 148000 nM with CHO, 8.8 nM in the data set on Plasmodium falciparum [3] and 0.9 nM in the data set with Plasmodium falciparum [4]. The Ratio IC50 in data set [2] amounted to 9.7.

On to `COc1ccc(Nc2nc(NCCNCCO[C@H]3O[C@@H]4O[C@@]5(C)CC[C@H]6[C@H](C)CC[C@@H]([C@H]3C)[C@@]46OO5)nc(NCCN(C(C)C)C(C)C)n2)cc1.O=C(O)C(=O)O`, for which the “Ratio IC50” value was “<=6000” with Plasmodium falciparum [5] and 1.9 in data set [2]. In addition, the selectivity ratio in data set [1] came to 23. In addition, the IC50 was found to be 900 nM in the data set with CHO, 74.7 nM in the data set with Plasmodium falciparum [3] and 39.1 nM in the data set on Plasmodium falciparum [4].

With `COc1ccc(Nc2nc(NCCNCCO[C@H]3O[C@@H]4O[C@@]5(C)CC[C@H]6[C@H](C)CC[C@@H]([C@H]3C)[C@@]46OO5)nc(Nc3ccccc3)n2)cc1.O=C(O)C(=O)O`, the figures for the “Ratio IC50” value (with Plasmodium falciparum [5]; in data set [2]) were “<=6000” and 1.5, respectively. The selectivity ratio in data set [1] was above 5050. The IC50 is above 100 µg/mL in the data set with CHO, 28.8 nM with Plasmodium falciparum [3] and 19.8 nM in the data set with Plasmodium falciparum [4].

In the case of `COc1ccc(Nc2nc(NCCN(CCO[C@H]3O[C@@H]4O[C@@]5(C)CC[C@H]6[C@H](C)CC[C@@H]([C@H]3C)[C@@]46OO5)CCO[C@H]3O[C@@H]4O[C@@]5(C)CC[C@H]6[C@H](C)CC[C@@H]([C@H]3C)[C@@]46OO5)nc(N3CCCCC3)n2)cc1.O=C(O)C(=O)O`, the “Ratio IC50” value in the data set with Plasmodium falciparum [5] is “<=6000”; in data set [2], 1.2. Moreover, the selectivity ratio in data set [1] is 1470. For the same molecule, the IC50 with CHO was found to be 17000 nM; with Plasmodium falciparum [3], 13.6 nM; in the data set with Plasmodium falciparum [4], 11.6 nM.

In the case of `COc1ccc(Nc2nc(NCCN(CCO[C@H]3O[C@@H]4O[C@@]5(C)CC[C@H]6[C@H](C)CC[C@@H]([C@H]3C)[C@@]46OO5)CCO[C@H]3O[C@@H]4O[C@@]5(C)CC[C@H]6[C@H](C)CC[C@@H]([C@H]3C)[C@@]46OO5)nc(N3CCOCC3)n2)cc1.O=C(O)C(=O)O`, the “Ratio IC50” value in the data set with Plasmodium falciparum [5] was “<=6000”; in data set [2] it was 1.4. Further, the selectivity ratio in data set [1] stood at 35. Also, the IC50 is 900 nM in the data set with CHO, 35.9 nM in the data set on Plasmodium falciparum [3] and 25.8 nM in the data set on Plasmodium falciparum [4].

As for `C[C@H]1[C@@H](OCCN(CCNc2nc(Nc3ccccc3)nc(N3CCOCC3)n2)CCO[C@H]2O[C@@H]3O[C@@]4(C)CC[C@H]5[C@H](C)CC[C@@H]([C@H]2C)[C@@]35OO4)O[C@@H]2O[C@@]3(C)CC[C@H]4[C@H](C)CC[C@@H]1[C@@]24OO3.O=C(O)C(=O)O`, the “Ratio IC50” value in the data set with Plasmodium falciparum [5] was “<=6000”; in data set [2] it was 1.3. In addition, the selectivity ratio in data set [1] was above 13500. Moreover, the IC50 was above 100 µg/mL in the data set on CHO, 10.2 nM with Plasmodium falciparum [3] and 7.9 nM in the data set with Plasmodium falciparum [4].

Regarding `C[C@H]1[C@@H](OCCNCCNc2nc(Nc3ccccc3)nc(Nc3ccccc3)n2)O[C@@H]2O[C@@]3(C)CC[C@H]4[C@H](C)CC[C@@H]1[C@@]24OO3.O=C(O)C(=O)O`, the entries for the “Ratio IC50” value (in the data set with Plasmodium falciparum [5]; in data set [2]) were “<=6000” and 2.2, respectively. Also, the selectivity ratio in data set [1] came out at 588. Moreover, the IC50 with CHO came to 16000 nM; in the data set with Plasmodium falciparum [3], 59.1 nM; in the data set with Plasmodium falciparum [4], 27.2 nM.

`C[C@H]1[C@@H](OCCN(CCNc2nc(Nc3ccccc3)nc(Nc3ccccc3)n2)CCO[C@H]2O[C@@H]3O[C@@]4(C)CC[C@H]5[C@H](C)CC[C@@H]([C@H]2C)[C@@]35OO4)O[C@@H]2O[C@@]3(C)CC[C@H]4[C@H](C)CC[C@@H]1[C@@]24OO3.O=C(O)C(=O)O`: the “Ratio IC50” value with Plasmodium falciparum [5] is “<=6000”; in data set [2], 0.8. The selectivity ratio in data set [1] is 54. Moreover, the values for the IC50 in the data set on CHO, in the data set with Plasmodium falciparum [3] and in the data set on Plasmodium falciparum [4] were 700 nM, 10.3 nM and 12.9 nM, respectively.

`C[C@H]1[C@@H](OCCNCCNc2nc(N3CCOCC3)nc(N3CCOCC3)n2)O[C@@H]2O[C@@]3(C)CC[C@H]4[C@H](C)CC[C@@H]1[C@@]24OO3.O=C(O)C(=O)O`: the “Ratio IC50” value is “<=6000” with Plasmodium falciparum [5] and 4.4 in data set [2]. In addition, the selectivity ratio in data set [1] was 160. Further, the IC50 with CHO was found to be 3100 nM; in the data set on Plasmodium falciparum [3], 85 nM; with Plasmodium falciparum [4] it was 19.3 nM.

Turning to `COc1ccc(Nc2nc(NCCNCCO[C@H]3O[C@@H]4O[C@@]5(C)CC[C@H]6[C@H](C)CC[C@@H]([C@H]3C)[C@@]46OO5)nc(N3CCCCC3)n2)cc1.O=C(O)C(=O)O`, the “Ratio IC50” value was “<=6000” in the data set with Plasmodium falciparum [5] and 1.7 in data set [2]. Further, in data set [1], the selectivity ratio turned out to be 105. Further, the IC50 in the data set with CHO was determined as 3000 nM; in the data set on Plasmodium falciparum [3], 46.3 nM; in the data set with Plasmodium falciparum [4] it was 28 nM.

Molecule `CC[C@H]1CN2CCc3cc(OC)c(OC)cc3[C@@H]2C[C@@H]1C[C@H]1NCCc2cc(OC)c(OC)cc21` [EMETINE] returned a half-maximal inhibitory concentration (IC50) in the data set with CHO of 100 nM.

Turning to `COc1ccc(Nc2nc(NCCNCCO[C@H]3O[C@@H]4O[C@@]5(C)CC[C@H]6[C@H](C)CC[C@@H]([C@H]3C)[C@@]46OO5)nc(N3CCOCC3)n2)cc1.O=C(O)C(=O)O`, the “Ratio IC50” value with Plasmodium falciparum [5] was “<=6000”; in data set [2], 1.5. Further, the selectivity ratio in data set [1] turned out to be 81. Further, the IC50 came to 3100 nM in the data set with CHO, 57.4 nM in the data set with Plasmodium falciparum [3] and 38.5 nM in the data set on Plasmodium falciparum [4].

For `C[C@H]1[C@@H](OCCNCCNc2nc(N3CCCCC3)nc(N3CCCCC3)n2)O[C@@H]2O[C@@]3(C)CC[C@H]4[C@H](C)CC[C@@H]1[C@@]24OO3.O=C(O)C(=O)O`, the “Ratio IC50” value was “<=6000” in the data set on Plasmodium falciparum [5] and 2.3 in data set [2]. Further, the selectivity ratio in data set [1] is 150. The IC50 is 3100 nM with CHO, 47.5 nM in the data set with Plasmodium falciparum [3] and 20.6 nM in the data set on Plasmodium falciparum [4].

Turning to `CCc1nc(N)nc(N)c1-c1ccc(Cl)cc1` [PYRIMETHAMINE], the values for the IC50 in the data set on CHO, in the data set on Plasmodium falciparum [3] and with Plasmodium falciparum [4] were 271000 nM, 60700 nM and 33000 nM, respectively.

As to `C[C@H]1[C@H](OC(=O)CCC(=O)O)O[C@@H]2O[C@@]3(C)CC[C@H]4[C@H](C)CC[C@@H]1[C@@]24OO3` [ARTESUNATE], the IC50 is 8.1 nM with Plasmodium falciparum [3] and below 5.2 nM in the data set with Plasmodium falciparum [4].

Turning to `COc1ccc(Nc2nc(NCCN(CCO[C@H]3O[C@@H]4O[C@@]5(C)CC[C@H]6[C@H](C)CC[C@@H]([C@H]3C)[C@@]46OO5)CCO[C@H]3O[C@@H]4O[C@@]5(C)CC[C@H]6[C@H](C)CC[C@@H]([C@H]3C)[C@@]46OO5)nc(NCCN(C(C)C)C(C)C)n2)cc1.O=C(O)C(=O)O`, the “Ratio IC50” value in the data set with Plasmodium falciparum [5] was “<=6000”; in data set [2], 1. In addition, in data set [1], the selectivity ratio is above 3080. Also, the results for the IC50 in the data set on CHO, with Plasmodium falciparum [3] and in the data set with Plasmodium falciparum [4] were above 100 µg/mL, 33.1 nM and 31.8 nM, respectively.

With `COc1ccc(Nc2nc(NCCN(CCO[C@H]3O[C@@H]4O[C@@]5(C)CC[C@H]6[C@H](C)CC[C@@H]([C@H]3C)[C@@]46OO5)CCO[C@H]3O[C@@H]4O[C@@]5(C)CC[C@H]6[C@H](C)CC[C@@H]([C@H]3C)[C@@]46OO5)nc(Nc3ccc(OC)cc3)n2)cc1.O=C(O)C(=O)O`, the “Ratio IC50” value in the data set with Plasmodium falciparum [6] is 2; in the data set with Plasmodium falciparum [5] it was “<=6000”; in data set [2], 1.9. Further, the selectivity ratio in data set [1] is above 18200. Besides, the IC50 in the data set on CHO was above 100 µg/mL; in the data set on Plasmodium falciparum [3] it was 10.6 nM; with Plasmodium falciparum [4], 5.5 nM.
